{"source": "ChEMBL document CHEMBL3091364", "about": "“Benzyloxybenzylammonium chlorides: Simple amine salts that display anticonvulsant activity” (Bioorg Med Chem, 2013)", "key": {"Mus musculus [1]": {"test_system": "Mus musculus", "test": "Anticonvulsant activity in ip dosed albino CF-1 mouse assessed as protection against 6 Hz psychomotor seizure measured at 0.5 hrs", "assay_type": "functional", "settings": "albino CF-1, ip", "procedure,_shortened": "(§1)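 Screened under the NINDS ASP in male albino Carworth Farms No. 1 mice (ip) or male albino Sprague-Dawley rats (ip or po), using MES, 6 Hz (32 mA) and subcutaneous pentylenetetrazol seizure tests. Initial qualitative tests used preset doses (e.g., 30, 50, 100 mg/kg). ED50 values with 95% confidence intervals came from dose–response data collected at the time of peak effect.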"}, "Mus musculus [2]": {"test_system": "Mus musculus", "test": "Anticonvulsant activity in albino CF-1 mouse assessed as protection against maximal electroshock-induced seizures at 100 mg/kg, ip", "assay_type": "functional, organism-based", "set-up": "dose 100 mg/kg", "procedure,_shortened": "as §1"}}, "note": "Active and inactive are the calls of the source. The calls are words filed in the database; no cut-off is given here.", "data": [{"smiles": "COC[C@@H](NC(C)=O)C(=O)NCc1ccccc1", "note": "[LACOSAMIDE]", "values": [{"measurement": "ED50", "setting": "Mus musculus [1]", "result": 10, "unit": "mg/kg"}]}, {"smiles": "Fc1cccc(COc2ccccc2)c1", "values": [{"measurement": "Activity", "setting": "Mus musculus [2]", "result": "inactive"}]}]}
